An excerpt weighted towards active compounds, which were near 2.6% of everything screened.
ARFGAP1 inhibitor – rat ARFGAP1 inhibition; Q62848; Arfgap1-stimulated ARF1 GTP hydrolysis, GDP FP detection; inhibition, % at 16.5 µM; hit rate 0.26% among 360,000; AID 651572;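 active means inhibition above a per-plate limit, mean inhibition of low control wells plus 3 SD, cut at about 25% in these data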;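 further: 0% = DMSO wells with enzyme and 100% = wells lacking Arfgap1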
Target sequence (Q62848 1-136 limits assumed): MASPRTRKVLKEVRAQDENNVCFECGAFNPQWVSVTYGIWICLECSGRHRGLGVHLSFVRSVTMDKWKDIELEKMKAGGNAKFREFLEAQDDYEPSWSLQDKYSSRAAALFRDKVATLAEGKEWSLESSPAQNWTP
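system = rat Arfgap1 catalytic domain, aa 1-136 | technique = FP, GDP Alexa 633 tracer displaced from anti-GDP antibody, 620/688 nm | compound = one concentration, 16.5 µM, DMSO 1.26% | medium = HEPES-based buffer, pH 7.5 | timing = compound-enzyme preincubation 20 min, reaction 120 min, detection 60 min, 25 °C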
esBAF inh – inhibitors of esBAF chromatin remodeling in mouse ES cells; hit rate 2% among 350,000; reporter increase, % at 12.5 µM; Bmi1-luciferase knock-in reporter, 24 h; 100% = twice the neutral-well signal; in the data active means activation above about 40%;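 further: 0% = median of the plate's neutral control wells and 100% = double that signal; a rise in the Bmi1 reporter signal indicates esBAF inhibition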
ASAP1 inh – inhibitors of human ASAP1 ArfGAP activity; hit rate 0.19% among 360,000; Q9ULH1; AID 624377; inhibition, % at 16.5 µM; ASAP1-stimulated ARF1 GTP hydrolysis, GDP FP detection; in the data active means inhibition above about 25%;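 further: 0% = vehicle with enzyme and substrate and 100% = no enzyme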
SMARCA2 act – SMARCA2 function activation, primary screen. activation, % at 9.1 µM. hit rate 1% among 370,000. AID 652017. MG213 cells, MMTV-luciferase reporter, dexamethasone, overnight; in the data active means activation above about 7.8%;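 further: 0% = vehicle wells and 100% = reference activator wells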
SMARCA2 act conf – confirmation of SMARCA2 (BRM) function activators; activation, % at 9.1 µM; MG213 cells, MMTV-luciferase with dexamethasone, luminescence, overnight; MG213 cells expressing E1A, Rb sequestered; DMSO wells 0%, reference activator 100%; hit rate 30% among 3,500; shares compounds with SMARCA2 act;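 active means activation above its plate's cutoff, the mean activation of tested wells plus 3 SD, cut at about 7.9% in these data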
VP16 Luc act – counter-screen for SMARCA2 activators: GAL4-VP16 luciferase reporter activation | hit rate 41% among 3,500 | shares compounds with SMARCA2 act | AID 686939 | activation, % at 9.1 µM | HEK293 GAL4-VP16 pG5luc reporter, luciferase luminescence; scaled: DMSO wells 0%, SAHA wells 100%;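 active means activation above the solvent-only control well mean plus 3 SD, averaged across control plates, cut at about 5.2% in these data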
* marks the source's active call; other numbers are inactive results; ? = inconclusive; nt = not tested or not shown.

SMILES	ARFGAP1 inhibitor	esBAF inh	ASAP1 inh	SMARCA2 act	SMARCA2 act conf	VP16 Luc act
CCC(=O)N1[C@H](CO)[C@H]2c3ccccc3N(C(=O)c3ccncc3)C[C@H]21	nt	-4	nt	nt	nt	nt
Nc1nc(COc2ccc(Cl)cc2)cs1	4	28	-4	10*	5	4
ClCc1nnc(-c2cc3c(s2)CCCC3)o1	-7	nt	0	11*	-4	1
COc1ccc2nc(C)cc(N/N=C/c3ccccc3)c2c1	nt	-86	nt	nt	nt	nt
O=C(Nc1cccnc1)c1scc2c1OCCO2	5	-9	6	-2	nt	nt
CN(C(=O)c1cc(-c2ccccc2)on1)C1CCCCC1	-9	51*	-3	9.1*	11*	9.3*
CCCc1cn(CC[C@H]2CC[C@@H](NC(=O)C3CCC3)[C@@H](CO)O2)nn1	nt	-1	nt	nt	nt	nt
COc1ccc(C(=O)c2sc(Nc3ccc(NC(C)=O)cc3)nc2C)cc1	6	9	10	-6	nt	nt
COc1ccc(NC(=O)Nc2ccc3c(c2)[C@H]2C[C@H](CC(=O)NCCc4ccccc4)O[C@H](CO)[C@H]2O3)cc1	nt	-2	nt	nt	nt	nt
CO[C@@H]1CN(C)C(=O)c2cc(NC(C)=O)ccc2OC[C@H](C)N(Cc2nccs2)C[C@@H]1C	nt	-5	nt	nt	nt	nt
C[C@H](NC(=O)[C@@H]1[C@@H](CO)[C@@H]2Cn3c(cccc3=O)[C@@H]2N1CCC(F)(F)F)c1ccccc1	nt	-1	nt	nt	nt	nt
COC(=O)c1ccc(N=NN2CCCCC2)cc1	-3	nt	9	12*	4	11*
CCCNC(=O)C[C@H]1C[C@H]2c3cc(NS(=O)(=O)c4cccc(OC)c4)ccc3O[C@H]2[C@H](CO)O1	nt	7	nt	nt	nt	nt
Fc1cccc(C2NN=C(c3ccccc3)S2)c1 (stereo not drawn)	-4	-18	-3	12*	14*	13*
Fc1ccc(NCc2cn3ccccc3n2)cc1	7	?	-4	9.7*	7	6.3*
COc1ccc(-c2cc(COc3ccccc3)on2)cc1	1	nt	8	8.4*	4	7.2*
C=CCc1ccc(OCC(O)CO)c(OC)c1 (stereo not drawn)	1	nt	9	5	nt	nt
C=CCN1C(=O)/C(=C/c2ccc(O)c(OC)c2)S/C1=N/c1nccs1	2	nt	7	11*	2	1
Cc1ccc(NNC(=O)c2c(F)cccc2Cl)cc1C	14	nt	6	8.1*	1	1
COc1ccc2cc3c(N)nn(C(=O)c4ccccc4[N+](=O)[O-])c3nc2c1	15	nt	-4	-5	nt	nt
Cc1ccc(/C=C/C2=NN(C)C(=O)CC2)cc1	-2	38	8	8.3*	6	6.6*
CN(C)CCCNC(=O)C[C@H]1C[C@H](C(=O)N2CCOCC2)[C@@]2(CCC3CCCC3)c3[nH]c4cc(-c5ccco5)ccc4c3CCN2C1=O	9	-4	1	8.2*	-4	0
Cc1noc(C)c1S(=O)(=O)Nc1ccc2c(c1)C(=O)N([C@H](C)CO)C[C@@H](C)[C@@H](CN(C)C(=O)CCCN(C)C)OCCCC[C@H](C)O2	nt	-7	nt	nt	nt	nt
COC(=O)c1cccc(NC(=O)/C=C/c2ccc3c(c2)OCO3)c1	20	nt	-1	8.2*	-2	4
O=C(NNCc1ccccc1)c1ccccn1	-11	5	0	15*	4	16*
O=C(Nc1nccs1)[C@H]1[C@H](CO)[C@H]2Cn3c(ccc(-c4ccncc4)c3=O)[C@H]2N1CC1CCCC1	nt	-5	nt	nt	nt	nt

Source: PubChem (several laboratories)
